In data set [1] the test system is Rattus norvegicus. The data set is described as follows: Antiinflammatory activity in rat assessed as inhibition of carrageenan-induced paw edema at 0.01 mmol/kg, po after 3 hrs relative to control. The arrangement: scale not given: the % may be the effect or the level left. It counts as functional. The gist of the method: (§1)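 Rats were given an oral gavage suspension in 1% methylcellulose, at doses equimolar to the parent NSAID: 0.71, 0.32 or 0.01 mmol/kg. Controls received an equal volume of vehicle. Carrageenan-induced paw edema was read 3 h after dosing. Activity is the % decrease in the inflammatory response versus the vehicle group.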

For data set [2], the system named is Rattus norvegicus. The data set is described as follows: Ulcerogenic effect in rat assessed as gastric ulcer overall length at 0.08 mmol/kg, po administered for 6 hrs. It counts as toxicity, organism-based, Stomach. The note with it: in vivo. The gist of the method: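 Rats were fasted 24 h with water allowed, then dosed orally at 0.08 mmol/kg as a suspension in 1% methylcellulose. Controls received vehicle. After 6 h, animals were killed by CO2 and stomachs opened along the greater curvature, rinsed and kept on ice. Each ulcer was measured along its greatest length under a magnifier. Ulcer index is the total ulcer length per stomach averaged over n = 4, ±SEM.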

The test system of data set [3] is Rattus norvegicus. The experiment in a line: Antiinflammatory activity in rat assessed as inhibition of carrageenan-induced paw edema at 0.32 mmol/kg, po after 3 hrs relative to control. Type of data set: functional. The arrangement: scale not given: the % may be the effect or the level left. The gist of the method: as §1
On the technique in general: The carrageenan paw model is a standard test of acute inflammation.

The subject of data set [4] is Rattus norvegicus. The experiment in a line: Antiinflammatory activity in po dosed rat assessed as inhibition of carrageenan-induced paw edema after 3 hrs. It counts as functional. As to conditions: read-out: ID50 (the source's name). The gist of the method: as §1
Data set [5] in a line: Lipophilicity, log P of the compound. As to conditions: octanol/water. Type of data set: physicochemical. An outline of the steps: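 Log P is a theoretical n-octanol/water distribution coefficient, calculated rather than measured.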
The target in data set [6] is T1, Prostaglandin G/H synthase 1 (Ovis aries, UniProt P05979).
T1 sequence (P05979 whole entry): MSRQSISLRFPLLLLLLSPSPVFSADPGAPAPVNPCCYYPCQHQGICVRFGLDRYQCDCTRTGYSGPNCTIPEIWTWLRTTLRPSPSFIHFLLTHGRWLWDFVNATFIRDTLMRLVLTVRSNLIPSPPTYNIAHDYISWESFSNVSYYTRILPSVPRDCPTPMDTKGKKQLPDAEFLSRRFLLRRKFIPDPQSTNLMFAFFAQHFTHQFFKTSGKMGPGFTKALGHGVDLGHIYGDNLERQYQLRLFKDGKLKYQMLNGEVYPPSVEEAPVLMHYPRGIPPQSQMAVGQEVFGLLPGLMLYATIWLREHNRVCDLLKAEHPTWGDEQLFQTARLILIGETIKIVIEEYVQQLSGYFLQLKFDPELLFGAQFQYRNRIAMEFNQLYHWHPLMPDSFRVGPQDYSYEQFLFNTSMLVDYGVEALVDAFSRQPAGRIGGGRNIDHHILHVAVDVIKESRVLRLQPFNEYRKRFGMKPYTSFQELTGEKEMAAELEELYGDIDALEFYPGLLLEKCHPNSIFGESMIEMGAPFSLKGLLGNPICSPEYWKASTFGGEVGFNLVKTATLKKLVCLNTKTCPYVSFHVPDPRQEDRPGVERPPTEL
The experiment in a line: Inhibition of ovine COX1. An outline of the steps:
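Ovine COX-1 was tested in a cyclooxygenase inhibitor screening kit, following the manufacturer's procedure. Deviation from the mean was <10%.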

For data set [7], the system named is Rattus norvegicus. The experiment in a line: Antiinflammatory activity in rat assessed as inhibition of carrageenan-induced paw edema at 0.71 mmol/kg, po after 3 hrs relative to control. Type of data set: functional. The arrangement: scale not given: the % may be the effect or the level left. An outline of the steps:
as §1

The test system of data set [8] is Rattus norvegicus. The data set is described as follows: Ulcerogenic effect in rat assessed as gastric ulcer overall length at 1.4 mmol/kg, po administered for 6 hrs. It counts as toxicity, organism-based, Stomach. The note with it: in vivo. An outline of the steps:
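Rats fasted 24 h with water allowed, then given a suspension in 1.2 mL 1% methylcellulose by gavage. Controls received vehicle. At 6 h, CO2 euthanasia. Stomachs were opened along the greater curvature, rinsed and put on ice. Ulcers were counted and measured under a magnifier (≤1 mm = 1, 1–2 mm = 2, >2 mm = length). Ulcer index = summed length per stomach averaged over n = 4, ±SEM.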

As to `COc1ccc2c(c1)c(CC(=O)O)c(C)n2C(=O)c1ccc(Cl)cc1` [INDOMETHACIN], in the data set with Rattus norvegicus [1], the Activity is 38.3%. The UI in the data set on Rattus norvegicus [2] is 34.4 mm.
The term logP denotes the decadic logarithm of the partition coefficient of the neutral form, usually between octanol and water. On to `CC(C)Cc1ccc(C(C)C(=O)O)cc1` (stereo not given) [IBUPROFEN], for which the Activity with Rattus norvegicus [3] stood at 50%. Besides, the ED50 with Rattus norvegicus [4] amounted to 300 µmol/kg. Moreover, the logP in data set [5] turned out to be 3.7.
A word on the IC50: it is the concentration that inhibits the measured activity by half. In turn, `CC(=O)Oc1ccccc1C(=O)Oc1ccc(CCO)cc1` displayed an IC50 in data set [6] of 0.03 µM. Besides, in the data set on Rattus norvegicus [7], the Activity was found to be 58%. For the same compound, in data set [5], the logP came out at 2. Also, the UI in the data set with Rattus norvegicus [8] was determined as 2.6 mm.
With `CC(=O)Oc1ccccc1C(=O)O` [ASPIRIN], the Activity in the data set on Rattus norvegicus [7] stood at 50%. Besides, the ED50 in the data set with Rattus norvegicus [4] came to 700 µmol/kg. Besides, in data set [5], the logP stood at 1.2. Further, the UI with Rattus norvegicus [8] is 57.4 mm.
As to `COc1ccc2c(c1)c(CC(=O)Oc1ccc(CCO)cc1)c(C)n2C(=O)c1ccc(Cl)cc1`, in data set [6], the half-inhibitory concentration (IC50) was greater than 100 µM. Further, the Activity in the data set with Rattus norvegicus [1] is given as 61.3%. In the data set with Rattus norvegicus [2], the UI worked out at 9.6 mm.
As to `CC(C)Cc1ccc(C(C)C(=O)Oc2ccc(CCO)cc2)cc1` (stereo not given), in data set [6], 6.44 µM corresponded to half-maximal inhibition (IC50). The Activity with Rattus norvegicus [3] is recorded as 63%. In data set [5], this compound returned a logP of 4.6. Also, the UI in the data set with Rattus norvegicus [8] amounted to 3.5 mm.

These data come from ChEMBL document CHEMBL1955816, “Nitric oxide release is not required to decrease the ulcerogenic profile of nonsteroidal anti-inflammatory drugs” (J Med Chem, 2012).
